From ChEMBL document CHEMBL1777739, “Design, synthesis, and biological activity of novel Magmas inhibitors” (Bioorg Med Chem Lett, 2011)
pKd: −log10 of the molar value. Active and inactive are the calls of the source. The calls are words filed in the database; no cut-off is given here.

Assays:
Saccharomyces cerevisiae [1] = assay: Inhibition of TIM16-mediated Saccharomyces cerevisiae J47D proliferation in log phase at 1 uM measured for every 30 mins
Method in brief: (§1)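 Log-phase S. cerevisiae J47D plated at 1.5 × 10⁴ cells/well in YEPD. Compounds in DMSO added across 0–1 mM, triplicate wells, 1% final DMSO. Cultured at 30 °C with OD600 read every 30 min. n = 3; each experiment done at least twice independently.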

Saccharomyces cerevisiae [2] = assay: Inhibition of TIM16-mediated Saccharomyces cerevisiae J47D proliferation in log phase at 100 uM measured for every 30 mins; method in brief: as §1
Saccharomyces cerevisiae [3] = assay: Inhibition of TIM16-mediated Saccharomyces cerevisiae J47D proliferation in log phase at 1 mM measured for every 30 mins; method in brief: as §1
Saccharomyces cerevisiae [4] = assay: Inhibition of TIM16-mediated Saccharomyces cerevisiae J47D proliferation in log phase at 10 uM measured for every 30 mins; method in brief: as §1
[5] = Solubility of the compound at 1 mM; assay type: physicochemical; conditions: 1000 µM
[6] = system: T1, Saccharomyces cerevisiae [A104S]; assay: Inhibition of Saccharomyces cerevisiae TIM16 A104S mutant-mediated proliferation up to 60 mins
T1 sequence (whole entry): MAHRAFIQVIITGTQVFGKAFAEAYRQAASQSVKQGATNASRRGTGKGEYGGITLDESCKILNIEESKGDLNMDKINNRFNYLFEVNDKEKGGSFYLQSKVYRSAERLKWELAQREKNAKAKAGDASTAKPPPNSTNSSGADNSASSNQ
Method in brief: (§2)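 Yeast whose wild-type TIM16 plasmid was lost on FOA selection, carrying plasmid-borne Tim16 N84T or A104S mutants, cultured in YEPD at 30 °C. Compound added at graded concentrations in DMSO (1% final), triplicate wells. OD600 read every 30 min; compared with the wild-type plasmid strain.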

Saccharomyces cerevisiae [7] = assay: Inhibition of Saccharomyces cerevisiae TIM16 N84T mutant-mediated proliferation up to 60 mins; method in brief: as §2
[8] = Binding affinity to Saccharomyces cerevisiae Magmas by fluorometric titration
Method in brief: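 Intrinsic Trp/Tyr fluorescence of yeast Magmas (3 µM, unit as printed) in 50 mM Bis–Tris pH 7.1, 25 °C. Excitation 295 nm, emission read at 365 nm. Ligand titrated from 0 to […] using freshly made stock. Dilution kept ≤10% and corrected for. Kd obtained by fitting intensity versus total ligand concentration to a single-site binding equation.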

Brc1ccc2c(c1)C=CC(c1ccccc1)O2 (stereo not drawn)
inhibition (Saccharomyces cerevisiae [1]): inactive
inhibition (Saccharomyces cerevisiae [2]): Active
inhibition (Saccharomyces cerevisiae [3]): Active
inhibition (Saccharomyces cerevisiae [4]): Active

Clc1ccc2c(c1)C=CC(c1ccccc1)O2 (stereo not drawn)
inhibition (Saccharomyces cerevisiae [1]): inactive
inhibition (Saccharomyces cerevisiae [2]): Active
solubility [5]: Insoluble
inhibition (Saccharomyces cerevisiae [4]): inactive

CCC1=C(C)/C(=C/c2ccc(C(=O)NC(=N)N)cc2)CCC1(C)C
inhibition [6]: Active
inhibition (Saccharomyces cerevisiae [1]): inactive
inhibition (Saccharomyces cerevisiae [2]): Active
inhibition (Saccharomyces cerevisiae [7]): inactive
pKd [8]: 4.47
inhibition (Saccharomyces cerevisiae [3]): Active
inhibition (Saccharomyces cerevisiae [4]): Active

O=[N+]([O-])c1ccc2c(c1)C=CC(c1ccccc1)O2 (stereo not drawn)
inhibition (Saccharomyces cerevisiae [1]): inactive
inhibition (Saccharomyces cerevisiae [2]): inactive
inhibition (Saccharomyces cerevisiae [3]): inactive
inhibition (Saccharomyces cerevisiae [4]): inactive

CCCCCCCCC1C=Cc2cc([N+](=O)[O-])ccc2O1 (stereo not drawn)
inhibition (Saccharomyces cerevisiae [1]): inactive
inhibition (Saccharomyces cerevisiae [2]): Active
solubility [5]: Insoluble
inhibition (Saccharomyces cerevisiae [4]): inactive
